{"source": "paper PMC12091843", "about": "(Chemmedchem, 2025)", "key": {"[1]": {"target": "PA ATP synthase (Pseudomonas aeruginosa, UniProt Q9HT14+Q9HT15)", "assay": "biochemical", "conditions": "for Inhibition of PA ATP synthase (in words): even at high / highest concentrations tested"}, "[2]": {"target": "AB ATP synthase (UniProt A3M139+B2I0Z6)", "type": "biochemical, Acinetobacter baumannii", "conditions": "for Inhibition of AB ATP synthase (in words): even at high / highest concentrations tested"}, "[3]": {"tested_on": "MT ATP synthase", "conditions": "cited from earlier work"}, "[4]": {"tested_on": "PA 2108 (MDR)", "assay": "Broth microdilution antibacterial activity", "type": "cell-based, Pseudomonas aeruginosa", "conditions": "for MIC: Pseudomonas aeruginosa; for Antibacterial activity against PA (in words): highest concentration tested"}, "[5]": {"tested_on": "AB 17978", "assay": "Broth microdilution antibacterial activity", "type": "cell-based", "conditions": "Acinetobacter baumannii, read-out: MIC AB 17978"}, "[6]": {"tested_on": "AB (17978 and 1605)", "assay": "Broth microdilution antibacterial activity, AB strains summarised in the text", "type": "cell-based, Acinetobacter baumannii", "conditions": "for Antibacterial activity against AB strains (in words): highest concentration tested; for MIC: Acinetobacter baumannii, read-out: MICs against AB, one or both strains tested"}, "[7]": {"tested_on": "AB 1605 (MDR)", "assay": "Broth microdilution antibacterial activity", "type": "cell-based", "conditions": "Acinetobacter baumannii, read-out: MIC AB 1605 (MDR)"}, "[8]": {"tested_on": "PA ETC", "assay": "Inhibition of NADH-driven H+ pumping of the ETC in PA inverted vesicles", "type": "biochemical, Pseudomonas aeruginosa", "summary_of_the_method": "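Inverted inner-membrane vesicles came from P. aeruginosa ATCC 9027 (LB, 37°C, 150 rpm, late exponential). Cells were homogenizer-lysed in Tris-HCl pH 7.5/MgCl2/glycerol buffer, cleared at 9,000 x g, and vesicles pelleted at 169,000 x g. Assay used vesicles at 0.5 mg/mL in HEPES/300 mM KCl pH 7.5 with ACMA and test compound in DMSO. NADH to 0.8 mM started pumping; nigericin stopped it. Fluorescence Ex 415/Em 485 nm; percent quenching normalized to no-inhibitor control.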"}}, "note": "pIC50: −log10 of the molar value. Read-outs that look alike come from different tables or passages of the source."}
{"smiles": "COc1nc2ccc(Br)cc2cc1[C@@H](c1ccccc1)[C@@](O)(CCN(C)C)c1cccc2ccccc12", "note": "[BDQ, bedaquiline, reference compound]", "values": [{"measurement": "Inhibition of PA ATP synthase (in words)", "setting": "[1]", "value": "does not fully inhibit"}, {"measurement": "Inhibition of AB ATP synthase (in words)", "setting": "[2]", "value": "does not fully inhibit"}, {"measurement": "Potency against MT ATP synthase (in words)", "setting": "[3]", "value": "nanomolar potency"}]}
{"smiles": "O=C(N[C@H](CO)[C@H](O)c1ccc([N+](=O)[O-])cc1)C(Cl)Cl", "note": "[Chloramphenicol, reference compound]", "values": [{"measurement": "MIC", "setting": "[4]; read-out: MIC PA 2108 (MDR)", "value": 64, "unit": "µg/mL"}, {"measurement": "MIC", "setting": "[5]", "value": 64, "unit": "µg/mL"}]}
{"smiles": "c1ccc(CSc2nc3ccccc3cc2CNCc2ccc(N3CCCCC3)cc2)cc1", "note": "[WSA248, 1‐(2‐(benzylthio)quinolin‐3‐yl)‐N‐(4‐(piperidin‐1‐yl)benzyl)methanamine]", "values": [{"measurement": "MIC", "setting": "[4]; read-out: MIC PA 2108 (MDR)", "value": "> 128", "unit": "µg/mL"}, {"measurement": "Antibacterial activity against PA (in words)", "setting": "[4]", "value": "inactive"}, {"measurement": "MIC", "setting": "[5]", "value": "> 128", "unit": "µg/mL"}, {"measurement": "Antibacterial activity against AB strains (in words)", "setting": "[6]", "value": "inactive"}, {"measurement": "Inhibition of PA ATP synthase (in words)", "setting": "[1]", "value": "no significant inhibition"}, {"measurement": "MIC", "setting": "[7]", "value": "> 128", "unit": "µg/mL"}, {"measurement": "Inhibition of AB ATP synthase (in words)", "setting": "[2]", "value": "no significant inhibition"}]}
{"smiles": "c1ccc(CSc2nc3ccccc3cc2CNCc2ccc(CN3CCCC3)cc2)cc1", "note": "[WSA249, 1‐(2‐(benzylthio)quinolin‐3‐yl)‐N‐(4‐(pyrrolidin‐1‐ylmethyl)benzyl)methanamine]", "values": [{"measurement": "MIC", "setting": "[4]; read-out: MIC PA 2108 (MDR)", "value": 16, "unit": "µg/mL"}, {"measurement": "MIC", "setting": "[4]; read-out: MIC against MDR PA", "value": 16, "unit": "µg/mL"}, {"measurement": "MIC", "setting": "[5]", "value": 32, "unit": "µg/mL"}, {"measurement": "MIC", "setting": "[7]", "value": 64, "unit": "µg/mL"}]}
{"smiles": "CN1CCN(CCNCc2cc3ccccc3nc2SCc2ccccc2)CC1", "note": "[WSA250, N‐((2‐(benzylthio)quinolin‐3‐yl)methyl)‐2‐(4‐methylpiperazin‐1‐yl)ethan‐1‐amine]", "values": [{"measurement": "MIC", "setting": "[4]; read-out: MIC PA 2108 (MDR)", "value": 64, "unit": "µg/mL"}, {"measurement": "MIC", "setting": "[5]", "value": 64, "unit": "µg/mL"}, {"measurement": "MIC", "setting": "[7]", "value": 128, "unit": "µg/mL"}]}
{"smiles": "CCN1CCC(CCNCc2cc3cc(OC)c(OC)c(OC)c3nc2SCc2ccccc2)CC1", "note": "[WSA251, N‐((2‐(benzylthio)‐6,7,8‐trimethoxyquinolin‐3‐yl)methyl)‐2‐(1‐ethylpiperidin‐4‐yl)ethan‐1‐amine]", "values": [{"measurement": "Fold less potent than WSA236 against PA (antibacterial)", "setting": "[4]; MIC comparison", "value": 4, "unit": "fold"}, {"measurement": "MIC", "setting": "[4]; read-out: MIC PA 2108 (MDR)", "value": 128, "unit": "µg/mL"}, {"measurement": "MIC", "setting": "[5]", "value": 128, "unit": "µg/mL"}, {"measurement": "Fold less potent than WSA236 against AB (antibacterial)", "setting": "[6]; MIC comparison", "value": 2, "unit": "fold"}, {"measurement": "MIC", "setting": "[7]", "value": "> 128", "unit": "µg/mL"}]}
{"smiles": "COc1cc2cc(CNCCC3CCN(C4CCCC4)CC3)c(SCc3ccccc3)nc2c(OC)c1OC", "note": "[WSA252, N‐((2‐(benzylthio)‐6,7,8‐trimethoxyquinolin‐3‐yl)methyl)‐2‐(1‐cyclopentylpiperidin‐4‐yl)ethan‐1‐amine]", "values": [{"measurement": "MIC", "setting": "[4]; read-out: MIC PA 2108 (MDR)", "value": 64, "unit": "µg/mL"}, {"measurement": "MIC", "setting": "[5]", "value": 64, "unit": "µg/mL"}]}
{"smiles": "COc1cc2cc(CNCCN3CCN(C)CC3)c(SCc3ccccc3)nc2c(OC)c1OC", "note": "[WSA253, N‐((2‐(benzylthio)‐6,7,8‐trimethoxyquinolin‐3‐yl)methyl)‐2‐(4‐methylpiperazin‐1‐yl)ethan‐1‐amine]", "values": [{"measurement": "MIC", "setting": "[4]; read-out: MIC PA 2108 (MDR)", "value": 128, "unit": "µg/mL"}, {"measurement": "MIC", "setting": "[5]", "value": 128, "unit": "µg/mL"}, {"measurement": "Fold worsening of IC50 for PA by trimethoxy modification", "setting": "[1]", "value": "~3", "unit": "fold"}, {"measurement": "MIC", "setting": "[7]", "value": "> 128", "unit": "µg/mL"}, {"measurement": "Fold improvement of IC50 for AB by trimethoxy modification", "setting": "[2]", "value": 3, "unit": "fold"}]}
{"smiles": "CCN1CCC(CCNCc2cc3cc(Br)ccc3nc2SCc2ccccc2)CC1", "note": "[WSA254, N‐((2‐(benzylthio)‐6‐bromoquinolin‐3‐yl)methyl)‐2‐(1‐ethylpiperidin‐4‐yl)ethan‐1‐amine]", "values": [{"measurement": "MIC", "setting": "[4]; read-out: MIC PA 2108 (MDR)", "value": 32, "unit": "µg/mL"}, {"measurement": "MIC", "setting": "[5]", "value": 16, "unit": "µg/mL"}, {"measurement": "MIC", "setting": "[6]", "value": "8 to 16", "unit": "µg/mL"}]}
{"smiles": "Brc1ccc2nc(SCc3ccccc3)c(CNCCC3CCN(C4CCCC4)CC3)cc2c1", "note": "[WSA255, N‐((2‐(benzylthio)‐6‐bromoquinolin‐3‐yl)methyl)‐2‐(1‐cyclopentylpiperidin‐4‐yl)ethan‐1‐amine]", "values": [{"measurement": "MIC", "setting": "[4]; read-out: MIC PA 2108 (MDR)", "value": 32, "unit": "µg/mL"}, {"measurement": "MIC", "setting": "[5]", "value": 16, "unit": "µg/mL"}, {"measurement": "Fold less potent against the ETC compared to ATP synthase", "setting": "[8]; PA ETC IC50 versus PA ATP synthase IC50", "value": "more than 7 fold"}, {"measurement": "PA ETC IC50", "setting": "[8]; PA vesicles, dose response fit", "value": 1.7, "unit": "µg/mL"}, {"measurement": "MIC", "setting": "[6]", "value": "8 to 16", "unit": "µg/mL"}, {"measurement": "pIC50", "setting": "[1]", "value": 6.37}]}
{"smiles": "Brc1ccc2nc(SCc3ccccc3)c(CNCc3ccc(CN4CCCC4)cc3)cc2c1", "note": "[WSA256, 1‐(2‐(benzylthio)‐6‐bromoquinolin‐3‐yl)‐N‐(4‐(pyrrolidin‐1‐ylmethyl)benzyl)methanamine]", "values": [{"measurement": "MIC", "setting": "[4]; read-out: MIC PA 2108 (MDR)", "value": "> 128", "unit": "µg/mL"}, {"measurement": "Antibacterial activity against PA (in words)", "setting": "[4]", "value": "inactive"}, {"measurement": "MIC", "setting": "[5]", "value": "> 128", "unit": "µg/mL"}, {"measurement": "Antibacterial activity against AB strains (in words)", "setting": "[6]", "value": "inactive"}, {"measurement": "MIC", "setting": "[7]", "value": "> 128", "unit": "µg/mL"}]}
{"smiles": "CN1CCN(CCNCc2cc3cc(Br)ccc3nc2SCc2ccccc2)CC1", "note": "[WSA257, N‐((2‐(benzylthio)‐6‐bromoquinolin‐3‐yl)methyl)‐2‐(4‐methylpiperazin‐1‐yl)ethan‐1‐amine]", "values": [{"measurement": "MIC", "setting": "[4]; read-out: MIC PA 2108 (MDR)", "value": 16, "unit": "µg/mL"}, {"measurement": "MIC", "setting": "[4]; read-out: MIC against MDR PA", "value": 16, "unit": "µg/mL"}, {"measurement": "MIC", "setting": "[5]", "value": 8, "unit": "µg/mL"}, {"measurement": "MIC", "setting": "[6]", "value": "8 to 16", "unit": "µg/mL"}, {"measurement": "pIC50", "setting": "[1]", "value": 6.57}, {"measurement": "MIC", "setting": "[7]", "value": 16, "unit": "µg/mL"}]}
{"smiles": "CCN1CCC(CCNCc2cc3cc(-c4ccccc4)ccc3nc2SCc2ccccc2)CC1", "note": "[WSA261, N‐((2‐(benzylthio)‐6‐phenylquinolin‐3‐yl)methyl)‐2‐(1‐ethylpiperidin‐4‐yl)ethan‐1‐amine]", "values": [{"measurement": "MIC", "setting": "[4]; read-out: MIC PA 2108 (MDR)", "value": 64, "unit": "µg/mL"}, {"measurement": "MIC", "setting": "[5]", "value": 8, "unit": "µg/mL"}, {"measurement": "MIC", "setting": "[6]", "value": "8 to 16", "unit": "µg/mL"}, {"measurement": "MIC", "setting": "[7]", "value": 16, "unit": "µg/mL"}]}
{"smiles": "c1ccc(CSc2nc3ccc(-c4ccccc4)cc3cc2CNCCC2CCN(C3CCCC3)CC2)cc1", "note": "[WSA262, N‐((2‐(benzylthio)‐6‐phenylquinolin‐3‐yl)methyl)‐2‐(1‐cyclopentylpiperidin‐4‐yl)ethan‐1‐amine]", "values": [{"measurement": "MIC", "setting": "[4]; read-out: MIC PA 2108 (MDR)", "value": 64, "unit": "µg/mL"}, {"measurement": "MIC", "setting": "[5]", "value": 32, "unit": "µg/mL"}]}
{"smiles": "c1ccc(CSc2nc3ccc(-c4ccccc4)cc3cc2CNCc2ccc(CN3CCCC3)cc2)cc1", "note": "[WSA269, 1‐(2‐(benzylthio)‐6‐phenylquinolin‐3‐yl)‐N‐(4‐(pyrrolidin‐1‐ylmethyl)benzyl)methanamine]", "values": [{"measurement": "MIC", "setting": "[4]; read-out: MIC PA 2108 (MDR)", "value": "> 128", "unit": "µg/mL"}, {"measurement": "Antibacterial activity against PA (in words)", "setting": "[4]", "value": "inactive"}, {"measurement": "MIC", "setting": "[5]", "value": "> 128", "unit": "µg/mL"}, {"measurement": "Antibacterial activity against AB strains (in words)", "setting": "[6]", "value": "inactive"}, {"measurement": "MIC", "setting": "[7]", "value": "> 128", "unit": "µg/mL"}]}
{"smiles": "CN1CCN(CCNCc2cc3cc(-c4ccccc4)ccc3nc2SCc2ccccc2)CC1", "note": "[WSA270, N‐((2‐(benzylthio)‐6‐phenylquinolin‐3‐yl)methyl)‐2‐(4‐methylpiperazin‐1‐yl)ethan‐1‐amine]", "values": [{"measurement": "MIC", "setting": "[4]; read-out: MIC PA 2108 (MDR)", "value": 32, "unit": "µg/mL"}, {"measurement": "MIC", "setting": "[5]", "value": 16, "unit": "µg/mL"}, {"measurement": "MIC", "setting": "[6]", "value": "8 to 16", "unit": "µg/mL"}]}
